The structures appear in SMILES notation. Where only a bound is given, the exact number is not on record here.

These results are taken from ChEMBL document CHEMBL1135379, “Polyhydroxylated azepanes as new motifs for DNA minor groove binding agents” (2002).

In assay [1] the test system is Nucleic Acid. Description: Apparent binding constant was calculated. It is filed as nucleic-acid assay. The essentials: (§1)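 Ethidium displacement (Cain et al. method), pH 7.0. A preformed DNA–ethidium intercalated complex in HEPES buffer with NaCl and EDTA is titrated with ligand while intercalated-ethidium fluorescence is monitored. C50 is the ligand concentration that displaces 50% of the ethidium. K_app = (1.26 × K_e)/C50, using the known ethidium binding constant under these conditions. Means of three experiments.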

Assay [2] concerns Nucleic Acid. Put plainly: Concentration required to displace 50% of the ethidium from a preformed, intercalated complex. It counts as nucleic-acid assay. The essentials:
as §1

In another assay the test system is HCT-116. Put plainly: Tested for in vitro concentration required to inhibit growth by 50% against HCT116 human colon cancer cell line. It is filed as functional.
For a further assay, the system named is HT-29. Put plainly: Tested for in vitro concentration required to inhibit growth by 50% against HT-29 human colon cancer cell line. It is filed as functional.
For a further assay, the system named is MCF7. Put plainly: Tested for in vitro concentration required to inhibit growth by 50% against MCF-7 human breast cancer cell line cell line. It is filed as functional.
The next assay deals with NCI/ADR-RES. Put plainly: Tested for in vitro concentration required to inhibit growth by 50% against MCF-7/ADR human breast cancer cell line cell line. It is filed as functional.

Take `Cn1cc(NC(=O)c2cc(NC(=O)c3cc(NC=O)cn3C)cn2C)cc1C(=O)NCCC(=N)N`: the K app in the assay with Nucleic Acid [1] was 6.7e+06 M⁻¹. Further, the C50 with Nucleic Acid [2] stood at 1.8 µM.
What is called GI50 is the concentration at which growth is held to half of that of the control. Read a low GI50 as more potent growth inhibition. In the case of `CC1(C)O[C@H]2[C@H](O1)[C@H](O)CN(Cc1ccc(OCCCOc3ccc(CN4CC(O)[C@H]5OC(C)(C)O[C@@H]5[C@H](O)C4)cc3)cc1)C[C@H]2O` (single isomer, unassigned), the GI50 turned out to be 6 µM in the assay with HCT-116, 23 µM in the assay on HT-29, 24 µM with MCF7 and 10 µM in the assay with NCI/ADR-RES.
Regarding `OC1CN(Cc2ccc(OCCCOc3ccc(CN4C[C@@H](O)[C@@H](O)[C@H](O)[C@H](O)C4)cc3)cc2)C[C@@H](O)[C@@H](O)C1O` (single isomer, unassigned), in the assay with Nucleic Acid [1], the K app is 190000 M⁻¹. In the assay with Nucleic Acid [2], this compound displayed a C50 of 61.6 µM. Further, the GI50 in the assay on HCT-116 was > 50 µM; with HT-29 it was 24 µM; in the assay on MCF7, > 50 µM; in the assay on NCI/ADR-RES it was > 50 µM.
Turning to `COc1cccc2c1C(=O)c1c(O)c3c(c(O)c1C2=O)C[C@@](O)(C(=O)CO)C[C@@H]3O[C@H]1C[C@H](N)[C@H](O)[C@H](C)O1` [DOXORUBICIN], the GI50 in the assay with HCT-116 is 0.023 µM; with HT-29, 0.056 µM; with MCF7, 0.013 µM; in the assay on NCI/ADR-RES, 16.7 µM.
On to `O=C(O)CCCc1ccc(N(CCCl)CCCl)cc1` [CHLORAMBUCIL], for which the GI50 was determined as 105 µM with HCT-116, 129 µM in the assay with HT-29, 30 µM in the assay on MCF7 and 56 µM in the assay on NCI/ADR-RES.
`N=C(N)c1ccc(OCCCOc2ccc(C(=N)N)cc2)cc1` [PROPAMIDINE]: the K app in the assay on Nucleic Acid [1] was 470000 M⁻¹. Also, the C50 in the assay on Nucleic Acid [2] came to 25.6 µM. For the same compound, the GI50 with HCT-116 is 11 µM; in the assay on HT-29, > 50 µM; with MCF7 it was 9 µM.
In the case of `CC1(C)O[C@H]2[C@H](O1)[C@H](O)CN(c1ccc(OCCCOc3ccc(N4C[C@@H](O)[C@H]5OC(C)(C)O[C@@H]5[C@H](O)C4)cc3)cc1)C[C@H]2O`, in the assay on Nucleic Acid [1], the K app is 17000 M⁻¹. In the assay on Nucleic Acid [2], this compound displayed a C50 of 703 µM. Also, the GI50 in the assay on HCT-116 is 32 µM; in the assay on HT-29 it was 40 µM; in the assay on MCF7 it was 33 µM; with NCI/ADR-RES, > 50 µM.
As to `OC1CN(Cc2ccc(OCCCOc3ccc(CN4C[C@H](O)[C@@H](O)[C@H](O)[C@@H](O)C4)cc3)cc2)C[C@H](O)[C@@H](O)C1O` (single isomer, unassigned), the K app with Nucleic Acid [1] was 120000 M⁻¹. In the assay with Nucleic Acid [2], this compound showed a C50 of 97 µM.
